In ChEMBL document CHEMBL3797089, “Morusin Induces TRAIL Sensitization by Regulating EGFR and DR5 in Human Glioblastoma Cells” (J Nat Prod, 2016):
Calls of active or inactive are those of the source. No cut-off for these calls is given here.

Legend:
Type in all cases: functional, cell-based
[1] = Reduction of XIAP mRNA expression in human U87MG cells after 24 hrs by RT-qPCR analysis; conditions: U-87MG ATCC
In short: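 U87MG cells were treated with graded morusin for 24 h. Total RNA was extracted with TRI Reagent, and 1 μg was reverse transcribed. XIAP and survivin mRNA were quantified by RT-qPCR, normalized to GAPDH. Results are mean ± SD from at least three independent experiments; unpaired t-test.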

[2] = Reduction of XIAP expression in human U373MG cells after 24 hrs by Western blot analysis; conditions: U-373MG ATCC
In short: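 U87MG (MEM) and U373MG (RPMI) cells were given graded morusin concentrations for 24 h. Whole-cell extracts were immunoblotted for anti-apoptotic proteins, with β-actin as loading control.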

[3] = Cytotoxicity against human LN18 cells assessed as reduction in cell viability after 24 hrs by MTT assay; conditions: LN-18, 24 h
In short: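 Seeded 3–5 × 10^3 cells/well, treated the next day with a range of morusin (DMSO stock) for 24 h, 37 °C, 5% CO2. Then fresh medium with 1 mg/mL MTT for 2 h at 37 °C, lysis buffer overnight at 37 °C, OD 570 nm. Mean ± SD from at least three independent experiments in triplicate.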

[4] = Reduction of PDGFR expression in human LN18 cells at 25 uM after 24 hrs by Western blot analysis; conditions: LN-18
In short: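 LN18, U87MG, T98G, U251MG and U373MG glioblastoma cells were exposed to morusin for 24 h. Cells were maintained in DMEM, MEM or RPMI with 10% FBS at 37 °C and 5% CO2. Whole-cell lysates were Western blotted for receptor proteins, with β-actin as internal control.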

CC(C)=CCc1c(-c2ccc(O)cc2O)oc2c3c(cc(O)c2c1=O)OC(C)(C)C=C3 [MORUSIN]
Activity [1]: Dose-dependent effect
inhibition [2]: Dose-dependent effect
IC50 [3]: 24 µM
Activity [4]: Active
